# CHOP UPR activ: activators of apoptotic CHOP UPR arm, primary screen, cell-based, CHO-CHOP luciferase reporter, luminescence, uHTS; 330,000 compounds, 0.34% hits; UPR activation; percent of tunicamycin response over DMSO baseline; activation, % at 10 µM;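 active = at 10 µM dose, activation of 40% or more, normalized to positive control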;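 also: 100% = tunicamycin at 10 µg/mL and 0% = DMSO alone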
#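 System: CHO-CHOP luciferase reporter cell line | Buffer or medium: F12 medium containing 10% fetal bovine serum | Doses: One dose, 10 µM in 0.5% DMSO | Times: 6 h compound exposure at 37 °C after overnight seeding | Signal: Luciferase luminescence | Read-out: % activation vs tunicamycin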
# A1 inh: caspase 3/7 activation in MEF A1-2A-BIM cells, primary screen, A1 inhibitor project, cell-based, luminescence, HTS | Caspase-Glo 3/7 luminescence, 3 h; percent of clofoctol response, vehicle zero | caspase activation, % (test concentration not listed) | 330,000 compounds, 0.066% hits | AID 2462, 2010;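 active = over half of replicate activation scores above 10%, or exactly half above 10 with the replicate mean above 10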
# UPR XBP1 act: activators of adaptive XBP1 UPR arm, primary screen, cell-based, CHO-XBP1 luciferase reporter, luminescence, uHTS. IRE1-XBP1 UPR activation; percent of tunicamycin response, DMSO as zero. activation, % at 20 µM. 330,000 compounds, 0.33% hits. AID 463104, 2010;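 active = versus positive control, 20 µM dose yields 30% or more activation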;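 also: 100% = tunicamycin at 10 µg/mL and 0% = DMSO only wells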
#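 Material: CHO cell line with stable XBP1 luciferase reporter; buffer or medium: F12 medium containing 10% fetal bovine serum; compound: single point, 20 µM final compound, 1% DMSO; incubation: 6 h treatment, 37 °C; measured by: glow luminescence from Steady-Glo reagent; evaluation: activation, % of tunicamycin; control set: tunicamycin high, DMSO low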
# CHOP inh: inhibitors of CHOP promoter induction, primary screen, cell-based, unfolded protein response, luciferase reporter | inhibition, % at 10 µM | 220,000 compounds, 3.8% hits | CHO-K1 CHOP-promoter luciferase, tunicamycin-induced, 15-18 h | AID 2732, 2010;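 active = compounds that reduced the stress-induced luciferase reporter signal by more than about 70% of percent inhibition, limit read from the data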;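 also: 0% = tunicamycin plus vehicle and 100% = wells without tunicamycin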
# Starred values were filed as active, the others as inactive; / = no result given. Many of the other results were omitted from the sample, so hits are more common in it than they were.
SMILES,CHOP UPR activ,A1 inh,UPR XBP1 act,CHOP inh
CC(C)CC(=O)Nc1ccc(S(=O)(=O)NCc2ccco2)cc1,0,0,-3,19
Nc1ccc(Sc2ccc([N+](=O)[O-])cc2)cc1,-1,1,1,10
COc1ccc(N=Nc2[nH]c3ccc(C)cc3c2O)cc1,2,-1,1,91*
CC(C)C[C@H](NC(=O)c1nc[nH]c1C(=O)N1CCc2ccccc2C1)C(=O)OCc1ccccc1,-1,-2,-5,92*
Cc1ccc(NC(=O)CN2CCCCCC2)c(Br)c1,/,/,/,75*
CC(C)CCOc1cccc(OCC(=O)O)c1,-1,/,-1,86*
Cc1ccc2cc(CN(Cc3ccc(F)cc3)Cc3nnnn3C3CCCC3)c(=O)[nH]c2c1,-1,1,-3,84*
COc1ccc(Cn2c(C(F)(F)F)ccc(C(N)=O)c2=O)cc1,1,0,9,27
COc1cccc(-c2nc(-c3ccccc3)nc(N3CCN(C)CC3)c2C#N)c1,0,1,5,77*
O=C(O)c1ccc(N=NNc2cccc([N+](=O)[O-])c2)cc1,3,-9,0,6
CS(=O)(=O)N(CC(=O)N1CCN(c2ccccc2)CC1)c1ccc(Cl)c(C(F)(F)F)c1,0,1,-1,76*
O=c1[nH]c(NNC(=S)NCc2ccccc2)nc2c1C1(CCCCC1)Cc1ccccc1-2,-2,1,-2,87*
COc1cc(C2(c3ccc(O)c(OC)c3)C(=O)N(C)c3ccc(Br)cc32)ccc1O,1,0,-3,/
CC(C)n1cnc2c(N(C)c3cccc(Cl)c3)nc(N(CCO)CCO)nc21,0,0,8,-6
CC(=O)S[C@@H]1CC2=CC(=O)CC[C@]2(C)[C@H]2CC[C@@]3(C)[C@@H](CC[C@@]34CCC(=O)O4)[C@H]12,3,1,-5,/
Cc1cccc(N2CCN(c3ccc(N4C(=O)CCCC4=O)cc3[N+](=O)[O-])CC2)c1C,0,0,-2,84*
COc1cc(CN2CCCC(CCC(=O)NCc3ccc(C)o3)C2)cc2c1OCO2 (stereo not drawn),4,0,0,86*
CC(=O)C(Sc1nc(NC(C)(C)C)nc(N(C)C)n1)C(C)=O,1,-1,-1,73*
C/C(=N\NC(=O)c1n[nH]c2c1CCC2)c1cccs1,-7,-7,-9,86*
CC(NC(=O)C(=O)N/N=C/c1ccccc1)c1ccccc1 (stereo not drawn),2,0,3,71*
O=C(Nc1ccc(F)cc1)c1cnc(-c2ccccc2)nc1-c1ccccc1,1,1,5,81*
COc1ccccc1Nc1nc(-c2sc(N)nc2C)cs1,0,0,-4,/
COc1ccccc1CNC(=O)c1csc(Cc2ccc(Cl)cc2)n1,-2,-1,0,80*
Brc1ccc2ncnc(NCc3ccccc3)c2c1,0,0,-1,87*
COc1ccccc1N1CCN(C(=O)c2ccccc2NC(=O)C2CCCCC2C(=O)O)CC1 (stereo not drawn),-1,1,1,-28
SMILES,CHOP UPR activ,A1 inh,UPR XBP1 act,CHOP inh
CCC(Oc1cc(Cl)ccc1Cl)C(=O)NN1C(=O)C2C3CCC(C3=C(C)C)C2C1=O (stereo not drawn),-1,-1,-1,87*
CC1CCCCC1NC(=O)c1ccc2c(c1)OCCO2 (stereo not drawn),2,1,-1,/
CC(=O)Nc1cccc(NC(=O)c2cc(-c3cccnc3)nc3ccc(Br)cc23)c1,4,0,-2,-3
COc1ccc(Oc2nc(SC)nc3ccccc23)cc1,-2,0,-3,82*
c1ccc(-n2nc3c(ccc4cnnc43)[nH]2)cc1,7,0,7,86*
O=C(Cc1coc2ccc3ccccc3c12)Nc1nnc(C2CC2)s1,-1,0,-2,10
Cn1c(N)c(C(=O)COC(=O)CCOc2ccc(C(C)(C)C)cc2)c(=O)n(C)c1=O,-1,0,-1,71*
COc1cc2c(cc1NC(=O)c1ccc(C(C)(C)C)cc1)CCCC2,-1,0,-2,0
COc1ccc(OC)c(NC(=O)c2ccccc2SC)c1,1,1,0,4
COc1ccc(N2CCN(C(=O)Cc3ccc(OC)c(OC)c3)CC2)cc1,3,1,-2,/

# Assay outcomes as filed in PubChem BioAssay.
